Active and inactive are the calls of the source. The rule behind the calls is not given here.
Columns and labels:
[1] = test system: Macrophage; assay: Inhibition of cholesterol ester accumulation in macrophages (unknown origin); assay type: functional, cell-based
[2] = test system: Proteasome; assay: Inhibition of proteasome (unknown origin); assay type: subcellular; settings: Homo sapiens
[3] = biological target: Tumour suppressor p53/oncoprotein Mdm2 (Homo sapiens) (UniProt P04637+Q00987); assay: Inhibition of p53/Mdm2 interaction (unknown origin); assay type: protein assay
[4] = test system: HeLa; assay: Cytotoxicity in human HeLa cells at 50 uM incubated for 3 days by MTT assay; assay type: functional, cell-based
Method in brief: (§1)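 HeLa cells; daunorubicin run alongside as the positive control.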

[5] = biological target: Ubiquitin-conjugating enzyme E2 N/Ubiquitin-conjugating enzyme E2 variant 1 (Homo sapiens) (UniProt Q13404+P61088); assay: Inhibition of Ubc13/Uev1A interaction (unknown origin); assay type: protein assay
[6] = biological target: Ubiquitin carboxyl-terminal hydrolase 7 (Homo sapiens) (UniProt Q93009); assay: Inhibition of USP7 (unknown origin)
[7] = biological target: T1, Ubiquitin-like modifier-activating enzyme 1 (Homo sapiens) (UniProt P22314); assay: Inhibition of Ubiquitin/Ubiquitin-activating enzyme E1 (unknown origin)
T1 sequence (whole entry): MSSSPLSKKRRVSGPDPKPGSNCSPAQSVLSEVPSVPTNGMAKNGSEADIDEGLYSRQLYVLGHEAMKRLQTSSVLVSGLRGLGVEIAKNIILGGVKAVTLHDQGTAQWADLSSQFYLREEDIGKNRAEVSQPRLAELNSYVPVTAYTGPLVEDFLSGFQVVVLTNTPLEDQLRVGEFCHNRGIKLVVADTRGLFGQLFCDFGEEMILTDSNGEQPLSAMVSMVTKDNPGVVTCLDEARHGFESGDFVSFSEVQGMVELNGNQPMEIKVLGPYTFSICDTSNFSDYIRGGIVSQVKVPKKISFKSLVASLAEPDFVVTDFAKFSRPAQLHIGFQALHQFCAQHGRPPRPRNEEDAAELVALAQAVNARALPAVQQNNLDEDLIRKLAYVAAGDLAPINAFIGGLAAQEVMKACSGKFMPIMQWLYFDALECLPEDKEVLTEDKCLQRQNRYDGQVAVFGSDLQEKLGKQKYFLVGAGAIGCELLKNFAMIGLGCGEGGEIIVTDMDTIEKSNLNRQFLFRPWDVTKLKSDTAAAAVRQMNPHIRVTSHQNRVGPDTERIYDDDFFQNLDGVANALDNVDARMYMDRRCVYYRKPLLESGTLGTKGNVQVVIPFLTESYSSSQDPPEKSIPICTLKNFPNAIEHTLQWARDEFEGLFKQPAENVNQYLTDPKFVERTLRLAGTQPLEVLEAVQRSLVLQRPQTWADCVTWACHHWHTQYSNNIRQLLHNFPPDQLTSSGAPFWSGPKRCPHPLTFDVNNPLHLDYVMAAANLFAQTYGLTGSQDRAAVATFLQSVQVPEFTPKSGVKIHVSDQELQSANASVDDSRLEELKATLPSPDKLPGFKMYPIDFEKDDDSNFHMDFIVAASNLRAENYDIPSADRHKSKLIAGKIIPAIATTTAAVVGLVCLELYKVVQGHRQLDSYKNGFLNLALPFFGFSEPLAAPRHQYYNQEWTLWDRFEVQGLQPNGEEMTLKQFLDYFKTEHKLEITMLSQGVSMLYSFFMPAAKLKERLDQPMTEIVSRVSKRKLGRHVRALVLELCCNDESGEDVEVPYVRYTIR

[8] = test system: Osteoclast; assay: Inhibition of RANKL-induced formation of multinuclear osteoclasts (unknown origin); assay type: functional, cell-based
[9] = test system: HeLa; assay: Cytotoxicity in human HeLa cells incubated for 3 days by MTT assay; assay type: functional, cell-based; settings: 72 h; method in brief: as §1

Chain of Ubiquitin carboxyl-terminal hydrolase 7 (Homo sapiens) (Q93009 whole entry, looked up): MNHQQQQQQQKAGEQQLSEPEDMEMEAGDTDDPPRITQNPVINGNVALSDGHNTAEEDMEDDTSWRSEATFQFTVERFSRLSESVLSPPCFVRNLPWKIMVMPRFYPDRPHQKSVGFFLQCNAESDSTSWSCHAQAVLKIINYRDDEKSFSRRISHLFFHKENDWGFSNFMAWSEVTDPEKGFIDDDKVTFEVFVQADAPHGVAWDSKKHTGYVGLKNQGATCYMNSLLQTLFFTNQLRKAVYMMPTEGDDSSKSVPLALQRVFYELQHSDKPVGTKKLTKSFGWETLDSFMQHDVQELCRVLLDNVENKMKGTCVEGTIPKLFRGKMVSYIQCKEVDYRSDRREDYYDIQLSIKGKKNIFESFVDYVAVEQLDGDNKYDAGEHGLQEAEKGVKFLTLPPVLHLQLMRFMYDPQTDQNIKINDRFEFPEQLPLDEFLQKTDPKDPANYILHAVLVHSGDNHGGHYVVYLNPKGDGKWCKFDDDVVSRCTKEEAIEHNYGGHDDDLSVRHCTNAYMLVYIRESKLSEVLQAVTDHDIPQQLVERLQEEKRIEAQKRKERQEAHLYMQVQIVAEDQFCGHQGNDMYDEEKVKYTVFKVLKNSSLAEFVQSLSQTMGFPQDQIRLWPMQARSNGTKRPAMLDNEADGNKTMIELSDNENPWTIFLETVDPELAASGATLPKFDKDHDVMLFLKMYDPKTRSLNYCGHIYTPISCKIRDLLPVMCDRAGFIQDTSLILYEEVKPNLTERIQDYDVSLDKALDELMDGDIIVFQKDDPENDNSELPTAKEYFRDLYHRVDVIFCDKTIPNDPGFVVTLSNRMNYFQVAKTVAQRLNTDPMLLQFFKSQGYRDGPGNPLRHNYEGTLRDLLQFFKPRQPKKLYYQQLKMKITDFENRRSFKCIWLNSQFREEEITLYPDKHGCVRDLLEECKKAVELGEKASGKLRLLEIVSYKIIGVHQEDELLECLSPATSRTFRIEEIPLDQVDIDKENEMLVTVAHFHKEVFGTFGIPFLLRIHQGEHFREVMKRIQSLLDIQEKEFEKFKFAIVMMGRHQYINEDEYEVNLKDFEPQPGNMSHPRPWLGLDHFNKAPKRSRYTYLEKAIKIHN
Chain of Tumour suppressor p53/oncoprotein Mdm2 (Homo sapiens) (P04637 whole entry, looked up): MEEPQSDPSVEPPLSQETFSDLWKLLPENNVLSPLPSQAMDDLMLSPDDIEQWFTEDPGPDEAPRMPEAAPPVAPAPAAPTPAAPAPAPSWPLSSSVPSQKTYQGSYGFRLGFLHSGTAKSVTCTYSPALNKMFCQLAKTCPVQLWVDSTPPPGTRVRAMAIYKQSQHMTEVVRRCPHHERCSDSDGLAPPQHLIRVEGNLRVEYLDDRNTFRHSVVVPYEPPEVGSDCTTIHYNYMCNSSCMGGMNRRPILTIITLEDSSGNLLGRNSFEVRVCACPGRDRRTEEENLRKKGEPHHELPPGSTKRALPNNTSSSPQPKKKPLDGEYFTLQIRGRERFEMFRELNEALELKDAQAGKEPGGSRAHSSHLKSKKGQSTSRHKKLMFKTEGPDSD
Chain of Tumour suppressor p53/oncoprotein Mdm2 (Homo sapiens) (Q00987 whole entry, looked up): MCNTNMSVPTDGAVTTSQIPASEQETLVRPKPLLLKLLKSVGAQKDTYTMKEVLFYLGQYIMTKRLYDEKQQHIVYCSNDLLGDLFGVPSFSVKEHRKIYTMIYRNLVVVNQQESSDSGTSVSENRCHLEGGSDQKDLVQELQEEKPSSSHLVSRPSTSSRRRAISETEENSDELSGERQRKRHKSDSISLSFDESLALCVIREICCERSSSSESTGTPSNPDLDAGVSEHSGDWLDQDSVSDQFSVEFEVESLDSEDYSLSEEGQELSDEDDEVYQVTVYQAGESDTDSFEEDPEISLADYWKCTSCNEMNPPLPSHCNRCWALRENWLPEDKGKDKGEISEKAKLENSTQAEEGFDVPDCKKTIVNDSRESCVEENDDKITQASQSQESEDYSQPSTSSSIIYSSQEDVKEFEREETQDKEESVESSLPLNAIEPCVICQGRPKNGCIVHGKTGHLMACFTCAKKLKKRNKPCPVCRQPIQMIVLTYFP

| Compound | inhibition [1] | inhibition [2] | inhibition [3] | Activity [4] | inhibition [5] | inhibition [6] | inhibition [7] | inhibition [8] | IC50 [9] |
| --- | --- | --- | --- | --- | --- | --- | --- | --- | --- |
| C=C[C@@]1(C)CCC2=C(C(=O)O[C@]23CCCC(C)(C)[C@@H]3C(=O)O[C@@H]2O[C@H](CO)[C@@H](O)[C@H](O)[C@H]2O)[C@@H]1O | inactive | inactive | inactive | inactive | inactive | inactive | inactive | inactive | – |
| C=C[C@@]1(C)CCC2=C(C(=O)O[C@]23CCCC(C)(C)[C@@H]3C(=O)O)[C@@H]1O | inactive | inactive | inactive | inactive | inactive | inactive | inactive | inactive | – |
| C=C[C@]1(C)CC2=C(O)C(=O)C3=C(CCCC3(C)C)C2=CC1=O | inactive | inactive | inactive | inactive | inactive | inactive | inactive | inactive | – |
| C=C[C@]1(C)C=C2C(=O)O[C@@]34CCCC(C)(C)[C@@H]3C(=O)O[C@@]24CC1 | inactive | inactive | inactive | – | inactive | inactive | inactive | inactive | 4.5 µM |
| C=C[C@]1(C)C=C2[C@@H](O)[C@@]3(O)OC(=O)[C@@]4(CCCC(C)(C)[C@H]34)[C@@]2(O)CC1 | inactive | inactive | inactive | inactive | inactive | inactive | inactive | inactive | – |

Source: ChEMBL document CHEMBL4316640, “Taichunins A-D, Norditerpenes from Aspergillus taichungensis (IBT 19404)” (J Nat Prod, 2019)
